# What was measured:
# [1] = Half life in rhesus monkey plasma at 202 to 7690 ug administered via intranasal nebulization for 8 mins by LC-MS method; format: ADME, cell-free, Macaca mulatta; conditions: inhaled or intranasal
# Method in brief: (§1)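 Four male rhesus macaques, 5 years old, 9–13 kg, under Telazol (4–5 mg/kg IM) then IV propofol. Dose in propylene glycol given by face mask from a pediatric nebulizer for 8 min. Lumbar CSF collected by passive drip at 60 and 120 min; blood-tinged CSF excluded. Plasma solid-phase extracted with ethyl acetate. LC-MS/MS in duplicate against an internal standard and a 0.8–10 pg/ml calibration curve. ke = (lnC1 − lnC2)/(t2 − t1), confirmed by semi-log regression; t1/2 = 0.693/ke.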
# [2] = Cmax in rhesus monkey CSF at 202 ug administered via intranasal nebulization for 8 mins by LC-MS method; format: ADME, Macaca mulatta, Cerebrospinal fluid; parameters: dose 202 ug, route nasal; conditions: inhaled or intranasal
# Method in brief: (§2)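 Four male rhesus macaques (5 yr, 9–13 kg) under IM Telazol, then IV propofol. Drug in propylene glycol (low 120 μg/ml, high 6.15 mg/ml) was aerosolised for 8 min by pediatric nebuliser through a face mask. Dose was taken from the nebuliser residue. Lumbar CSF was collected by passive drip at 60 and 120 min; blood-tinged samples were discarded. CSF was run unprocessed by LC-MS/MS in duplicate against an artificial-CSF calibration (0.8–10 pg/ml) with internal standard.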
# [3] = Cmax in rhesus monkey CSF at 7690 ug administered via intranasal nebulization for 8 mins by LC-MS method; format: ADME, Macaca mulatta, Cerebrospinal fluid; parameters: dose 7690 ug, route nasal; conditions: inhaled or intranasal; method in brief: as §2
# [4] = Tmax in rhesus monkey CSF at 7690 ug administered via intranasal nebulization for 8 mins by LC-MS method; format: ADME, Macaca mulatta, Cerebrospinal fluid; conditions: inhaled or intranasal; method in brief: as §1
# Rhesus monkey [5] = test: In vivo antagonist activity at OXTR in rhesus monkey assessed as concentration in CSF required to displace endogenous oxytocin at 6.15, im; format: functional, Macaca mulatta
# Method in brief: (§3)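 Estimated OXTR-relevant CSF targets for male rhesus macaques. Values come from OT levels before and after aerosolized IN OT (24 IU) reported in earlier work. They assume a 10 ml total CSF volume and scale from the in vitro Ki, which was measured by displacing 2 nM [3H]OT.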
# [6] = Cmax in rhesus monkey CSF at 1650 ug, im by LC-MS method; format: ADME, organism-based, Macaca mulatta, Cerebrospinal fluid; parameters: dose 1650 ug, route intramuscular
# [7] = Elimination rate constant in rhesus monkey CSF at 7690 ug administered via intranasal nebulization for 8 mins by LC-MS method; format: ADME, Macaca mulatta, Cerebrospinal fluid; conditions: in vivo, inhaled_or_intranasal; method in brief: as §1
# [8] = Tmax in rhesus monkey plasma at 7690 ug administered via intranasal nebulization for 8 mins by LC-MS method; format: ADME, cell-free, Macaca mulatta; conditions: inhaled or intranasal; method in brief: as §1
# [9] = Tmax in rhesus monkey plasma at 202 ug administered via intranasal nebulization for 8 mins by LC-MS method; format: ADME, cell-free, Macaca mulatta; conditions: inhaled or intranasal; method in brief: as §1
# Rhesus monkey [10] = test: In vivo antagonist activity at OXTR in rhesus monkey assessed as concentration in CSF required to displace endogenous oxytocin at 7.69 mg administered via intranasal nebulization for 8 mins; format: functional, Macaca mulatta; method in brief: as §3
# [11] = Cmax in rhesus monkey plasma at 7690 ug administered via intranasal nebulization for 8 mins by LC-MS method; format: ADME, cell-free, Macaca mulatta; parameters: dose 7690 ug, route nasal; conditions: inhaled or intranasal
# Method in brief: (§4)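 Anesthetised male rhesus macaques (Telazol IM, propofol IV) inhaled drug in propylene glycol (low 120 μg/ml, high 6.15 mg/ml) by pediatric nebuliser and face mask for 8 min; dose was taken from nebuliser residue. Plasma (stored −80 C) was spiked with internal standard and extracted by solid-liquid extraction with ethyl acetate, then dried and redissolved in water/methanol/formic acid 70:30:0.1. It was measured in duplicate by C18 LC-MS/MS against a rhesus-plasma calibration. Recovery was about 86%.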
# [12] = Cmax in rhesus monkey plasma at 6150 ug, im by LC-MS method; format: ADME, organism-based, Macaca mulatta; parameters: dose 6150 ug, route intramuscular
# Method in brief: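 Anesthetised male rhesus macaques (n=2; Telazol IM, propofol IV) received 6.15 mg in propylene glycol (6.15 mg/ml) injected into the inner thigh muscle. Plasma was spiked with internal standard and extracted by solid-liquid extraction with ethyl acetate, then redissolved in water/methanol/formic acid 70:30:0.1. It was quantified in duplicate by C18 LC-MS/MS against a rhesus-plasma calibration curve.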
# Rhesus monkey [13] = test: Activity at OXTR in rhesus monkey assessed as concentration in CSF required to elicit behavioral effects at 7.69 mg administered via intranasal nebulization for 8 mins; format: functional, Macaca mulatta; method in brief: as §3
# [14] = Cmax in rhesus monkey plasma at 202 ug administered via intranasal nebulization for 8 mins by LC-MS method; format: ADME, cell-free, Macaca mulatta; parameters: dose 202 ug, route nasal; conditions: inhaled or intranasal; method in brief: as §4
# [15] = Elimination rate constant in rhesus monkey plasma at 202 to 7690 ug administered via intranasal nebulization for 8 mins by LC-MS method; format: ADME, cell-free, Macaca mulatta; conditions: inhaled or intranasal; method in brief: as §1
# [16] = Tmax in rhesus monkey CSF at 202 ug administered via intranasal nebulization for 8 mins by LC-MS method; format: ADME, Macaca mulatta, Cerebrospinal fluid; conditions: inhaled or intranasal; method in brief: as §1
# [17] = Half life in rhesus monkey CSF at 7690 ug administered via intranasal nebulization for 8 mins by LC-MS method; format: ADME, Macaca mulatta, Cerebrospinal fluid; conditions: in vivo, inhaled_or_intranasal; method in brief: as §1
# Rhesus monkey [18] = test: Activity at OXTR in rhesus monkey assessed as concentration in CSF required to elicit behavioral effects at 6.15, im; format: functional, Macaca mulatta; method in brief: as §3
# [19] = Tmax in rhesus monkey plasma at 6150 ug, im by LC-MS method; format: ADME, organism-based, Macaca mulatta
# Method in brief: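 Male rhesus macaques (5 yr, 9–13 kg), anaesthetised with Telazol IM then IV propofol drip, given 6.15 mg in propylene glycol (6.15 mg/ml) into inner thigh muscle (n=2). Plasma separated, stored −80 C, extracted by solid-liquid phase with ethyl acetate plus internal standard. LC-MS/MS (C18, water/methanol/formic acid) in duplicate against calibration curve in rhesus plasma; time of maximum plasma concentration taken.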
# [20] = Drug uptake in Sprague-Dawley rat muscle at 340 to 390 uCi, im up to 120 mins by PET imaging method; format: ADME, organism-based, Muscle tissue; conditions: in vivo, 2 h
# Method in brief: (§5)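 Female Sprague-Dawley rats, 200–330 g, under 4–5% isoflurane in oxygen. [18F]tracer, 340–390 μCi in 100 μl, injected IM just above the knee of the hind leg. PET starting 15 min post injection, 2 h scan, with 7 min Co-57 transmission scan. Time-activity curves of mean nCi/cc, n=3.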
# [21] = Drug uptake in Sprague-Dawley rat muscle at 126 to 295 uCi, iv administered as 30 mins bolus infusion after 15 to 90 mins by PET imaging method; format: ADME, organism-based, Muscle tissue; conditions: in vivo
# [22] = Drug uptake in Sprague-Dawley rat skull at 126 to 295 uCi, iv administered as 30 mins bolus infusion after 15 to 90 mins by PET imaging method; format: ADME, organism-based; conditions: in vivo
# [23] = Drug uptake in Sprague-Dawley rat skull at 340 to 390 uCi, im up to 120 mins by PET imaging method; format: ADME, organism-based; conditions: in vivo, 2 h; method in brief: as §5
# Brain = test: Drug uptake in Sprague-Dawley rat brain at 126 to 295 uCi, iv administered as 30 mins bolus infusion after 15 to 90 mins by PET imaging method; format: ADME, organism-based; conditions: in vivo
# Oxytocin receptor = biological target: T1, Oxytocin receptor (Homo sapiens, UniProt P30559); test: Displacement of [3H]Oxytocin from human OXTR expressed in CHO cell membranes after 90 mins by liquid scintillation counting method
# T1 sequence (P30559 whole entry): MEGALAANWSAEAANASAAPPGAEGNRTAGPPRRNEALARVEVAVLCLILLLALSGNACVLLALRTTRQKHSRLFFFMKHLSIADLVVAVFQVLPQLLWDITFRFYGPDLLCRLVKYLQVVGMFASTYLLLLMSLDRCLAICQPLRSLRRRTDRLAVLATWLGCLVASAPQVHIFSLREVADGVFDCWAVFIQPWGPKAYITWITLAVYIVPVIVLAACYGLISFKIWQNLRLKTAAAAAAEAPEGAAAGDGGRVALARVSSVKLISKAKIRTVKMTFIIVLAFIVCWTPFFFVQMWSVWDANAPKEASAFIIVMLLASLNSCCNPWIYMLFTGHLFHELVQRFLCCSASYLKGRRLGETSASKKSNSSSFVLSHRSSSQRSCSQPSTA
compound,measurement,setting,value
CS(=O)(=O)N1CCC(Oc2ccc(CC(=O)N3CCC(N4C(=O)CCc5ccccc54)CC3)c(OCCF)c2)CC1,half-life,[1],0.483 h
same,Cmax,[2],0.00736 ng/mL
same,Cmax,[3],0.0972 ng/mL
same,Tmax,[4],1 h
same,Activity,Rhesus monkey [5],56 pM
same,Cmax,[6],0.478 ng/mL
same,Kel,[7],0.007 min⁻¹
same,Tmax,[8],0.25 h
same,Tmax,[9],5 min
same,Activity,Rhesus monkey [10],56 pM
same,Cmax,[11],156 ng/mL
same,Cmax,[12],740 ng/mL
same,Activity,Rhesus monkey [13],24 pM
same,Cmax,[14],1.16 ng/mL
same,k el at 8 min,[15],0.0004 s⁻¹
same,Tmax,[16],2 h
same,t1/2,[17],1.6 h
same,Activity,Rhesus monkey [18],24 pM
same,Tmax,[19],1 h
CS(=O)(=O)N1CCC(Oc2ccc(CC(=O)N3CCC(N4C(=O)CCc5ccccc54)CC3)c(OCC[18F])c2)CC1,Drug uptake,[20],Active
same,Drug uptake,[21],Active
same,Drug uptake,[22],Active
same,Drug uptake,[23],Active
same,Drug uptake,Brain,Active
Cc1ccccc1N1CCN(S(=O)(=O)CC23CCC(CC2NC(=O)C(N)CCS(C)(=O)=O)C3(C)C)CC1 (stereo not given),Ki,Oxytocin receptor,17 nM
